Assay results published in ChEMBL document CHEMBL1933010, “3-heterocyclyl quinolone inhibitors of the HCV NS5B polymerase” (Bioorg Med Chem Lett, 2012).

How the values were obtained:
[1] = Inhibition of Hepatitis C virus genotype 1b BK isolate NS5b polymerase activity using [3H]UTP preincubated for 120 mins measured after 1 hr by scintillation proximity assay
Summary of the method: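 Scintillation proximity assay at 22 °C. Started with [3H]UTP, UTP, 250 nM 5'-biotinylated oligo(rU12) and poly(rA). Stopped at 120 min with tRNA/streptavidin SPA beads/EDTA; 30 min, then CsCl, 1 h, top-count.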

Hepatitis C virus = test: Antiviral activity against Hepatitis C virus genotype 1b infected in human HuH7 cells assessed as inhibition of viral replication after 48 hrs by quantitative RT-PCR; type: functional, organism-based, Hepacivirus hominis; settings: Huh-7, 48 h
Summary of the method: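 Huh7/Clone A replicon cells seeded at 40,000/well without G418 and kept overnight at 37 °C, 5% CO2. DMSO-serially diluted compound added (final DMSO 0.5%), 7 concentrations in triplicate, 48 h at 37 °C. Total RNA extracted; HCV replicon RNA quantified by TaqMan RT-qPCR relative to untreated cells (100%). EC50 from a 4-parameter curve fit.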

[2] = Cytotoxicity against human HuH7 cells assessed as cellular GAPDH level after 48 hrs by quantitative RT-PCR; type: cell-based, Huh-7; settings: read-out: GI50

Row | SMILES | IC50 [1] | EC50 (Hepatitis C virus) | CC50 at 48 h [2]
1 | CN1CCN(c2cc3c(cc2F)c(=O)c(-c2noc(Cc4ccc(F)cc4F)n2)cn3Cc2ccc(Cl)cc2)CC1 | 75 nM | 3680 nM | 4700 nM
2 | CN1CCN(c2cc3c(cc2F)c(=O)c(-c2nnc(Cc4ccccc4)o2)cn3Cc2ccc(C(F)(F)F)cc2F)CC1 | 38 nM | 610 nM | 4600 nM
3 | CN1CCN(c2cc3c(cc2F)c(=O)c(-c2nnc(Cc4ccccc4)o2)cn3Cc2ccc(Cl)cc2)CC1 | 115 nM | 4400 nM | 9800 nM
4 | CN1CCN(c2cc3c(cc2F)c(=O)c(-c2noc(Cc4ccccc4)n2)cn3Cc2ccc(Cl)cc2)CC1 | 23 nM | 840 nM | 7300 nM
5 | COc1cc2c(=O)c(-c3nnn(Cc4ccccc4)n3)cn(Cc3ccc(Cl)cc3)c2cc1OC | > 10000 nM | – | –
6 | COc1cc2c(=O)c(C3=N[C@@H](C)[C@@H](c4ccccc4)O3)cn(Cc3ccc(Cl)cc3)c2cc1OC | 4300 nM | 8910 nM | –
7 | COc1cc2c(=O)c(-c3noc(-c4ccccc4)n3)cn(Cc3ccc(Cl)cc3)c2cc1OC | > 10000 nM | – | –
8 | COc1cc2c(=O)c(-c3nnc(Cc4ccc(Cl)cc4)o3)cn(Cc3ccc(Cl)cc3)c2cc1OC | 1600 nM | – | –
9 | COc1cc2c(=O)c(-c3noc(CCc4ccccc4)n3)cn(Cc3ccc(Cl)cc3)c2cc1OC | > 10000 nM | – | –
10 | CN1CCN(c2cc3c(cc2F)c(=O)c(-c2noc(Cc4ccccc4)n2)cn3Cc2ccc(C(F)(F)F)cc2)CC1 | 24 nM | 360 nM | 15000 nM
11 | CN1CCN(c2cc3c(cc2F)c(=O)c(-c2nnc(Cc4ccc(F)cc4)o2)cn3Cc2ccc(C(F)(F)F)cc2F)CC1 | 45 nM | 730 nM | 5700 nM
12 | COc1cc2c(=O)c(-c3noc(Cc4ccccc4)n3)cn(Cc3ccc(Cl)cc3)c2cc1OC | 41 nM | 10300 nM | –
13 | CN1CCN(c2cc3c(cc2F)c(=O)c(-c2noc(Cc4ccc(F)cc4)n2)cn3Cc2ccc(C(F)(F)F)cc2F)CC1 | 15 nM | 230 nM | 6000 nM
14 | COc1cc2c(=O)c(-c3nc(-c4ccc(Cl)cc4)no3)cn(Cc3ccc(Cl)cc3)c2cc1OC | > 10000 nM | – | –
15 | COc1cc2c(=O)c(-c3nc(Cc4ccccc4)no3)cn(Cc3ccc(Cl)cc3)c2cc1OC | 730 nM | – | –
16 | CN1CCN(c2cc3c(cc2F)c(=O)c(-c2noc(Cc4ccccc4)n2)cn3Cc2ccc(C(F)(F)F)cc2F)CC1 | 14 nM | 250 nM | 7000 nM
17 | COc1ccc2c(c1)c(=O)c(-c1ncc(Cc3ccccc3)o1)cn2Cc1ccc(Cl)cc1 | 1800 nM | – | –
18 | CN1CCN(c2cc3c(cc2F)c(=O)c(-c2noc(Cc4ccc(F)cc4)n2)cn3Cc2ccc(Cl)cc2)CC1 | 19 nM | 1430 nM | 6400 nM
